Data published in PMC9926436 (Doklady. Biochemistry and Biophysics, 2023).

What was measured:
[1] = system: human cytomegalovirus (HCMV), strain Davis; assay type: cell-based; conditions: Human betaherpesvirus 5, HEL, read-out: Antiviral activity, EC50, Davis
Summary of the method: (§1)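 HEL (human embryonic lung) cell cultures infected with HCMV strain AD-169 or Davis. Antiviral activity scored as inhibition of virus-induced cytopathic effect or of plaque formation.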

[2] = system: HCMV (strains AD-169 and Davis); assay: Anti-HCMV activity in HEL cells, text statements not split by strain; assay type: cell-based, human cytomegalovirus; conditions: qualitative statement
Summary of the method: as §1

[3] = Cytostatic activity, cell growth; assay type: cell-based; conditions: human, human embryonic lung (HEL) cells
Summary of the method: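 Cytostatic assay in HEL cells. Value is the cytotoxic concentration needed to reduce cell growth by 50%.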

EC50 [1] [µM] | SMILES | Anti-HCMV activity in words [2] | CC50 [3] [µM]
44.7 | O=c1ccn(Cc2cccc3ccccc23)c(=O)n1CCCCCOc1ccc(Br)cc1 [Compound 27, 3-[5-(4-Bromophenoxy)pentyl]-1-(naphthalen-1-ylmethyl)uracil] | more than one order of magnitude less active | 
9.21 | Nc1nc(O)c2ncn(COC(CO)CO)c2n1 [Ganciclovir, ganciclovir] |  | > 350
> 100 | O=c1c2ccccc2n(CCCCCOc2ccc(Br)cc2)c(=O)n1Cc1cccc2ccccc12 [Compound 24, 1-[5-(4-bromophenoxy)pentyl]-3-(naphthalen-1-ylmethyl)quinazolin-2,4(1H,3H)-dione] | inactive | 
1.49 | Nc1ccn(C[C@@H](CO)OCP(=O)(O)O)c(=O)n1 [Cidofovir, cidofovir] |  | > 300
